Test results from PMC2984665 (Phytochemistry, 2010).

System: not listed separately
Assay: stability of the isolated pure compounds on storage
Assay type: physicochemical
Details: pure isolated compound; decomposition followed by discoloration and LC-MS

Question: With Sebestenoid A [Compound 1] as the substance, how does the “stability after isolation in pure form” value read?
Answer: The value was “stable”.

Question: Which “stability after isolation in pure form” value does the source give for Sebestenoid B [Compound 2] here?
Answer: The value was “decomposed rapidly”.

Question: For Sebestenoid C [Compound 3], which “stability after isolation in pure form” value is on record?
Answer: The value was “stable”.

Question: For Sebestenoid D [Compound 4], which “stability after isolation in pure form” value is on record?
Answer: The value was “decomposed rapidly”.

Biological target: serine protease chymotrypsin (Bos taurus, UniProt P00766)
Assay: chymotrypsin chemiluminescent assay with and without detergent
Assay type: biochemical
Details: read-out: IC50, inhibition of chymotrypsin; without detergent
Outline: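 Serine protease chymotrypsin, standard chemiluminescent read-out. Each test compound run in parallel without detergent and with 0.01% (v/v) Triton added, to screen for aggregation-based inhibition; IC50 derived under each condition.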

Question: With Sebestenoid C [Compound 3] as the substance, how does the IC50 read?
Answer: Its IC50 is 33 µM.

Question: With Sebestenoid D [Compound 4] as the substance, how does the IC50 read?
Answer: The IC50 was 27 µM.
